8 compounds from ChEMBL document CHEMBL1148969, “Lanostanoid triterpenes from Laetiporus sulphureus and apoptosis induction on HL-60 human myeloid leukemia cells” (J Nat Prod, 2004) can be followed below.

The subject of assay [1] is HL-60. The assay can be described thus: Cytotoxicity against human HL60 cells after 96 hrs by MTT assay. The class given is functional, cell-based. As to conditions: for IC50: HL-60, 96 h. A digest of the protocol: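 HL-60 promyelocytic leukemia cells; growth inhibition read by MTT; IC50 determined graphically for each experiment by curve fitting. Mean ± SEM of two independent experiments with three determinations each; ursolic acid as positive control.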

Assay [2] relates to HL-60. The assay can be described thus: Induction apoptosis in human HL60 cells assessed as condensation of chromatin at 10 uM after 8 hrs by fluorescence microscopy. Format: functional, cell-based. An outline of the steps: (§1)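 HL-60 cells cultured with or without 10 µM compound for 8 h, stained with Hoechst 33258; nuclei examined by fluorescence microscopy for chromatin condensation, shrinkage and apoptotic bodies.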

Assay [3] has as its system HL-60. The assay can be described thus: Induction apoptosis in human HL60 cells assessed as appearance of apoptotic bodies at 10 uM after 8 hrs by fluorescence microscopy. The class given is functional, cell-based. An outline of the steps: as §1
In assay [4] the test system is HL-60. The assay can be described thus: Induction apoptosis in human HL60 cells assessed as […] DNA fragmentation at 30 uM after 16 hrs by electrophoresis. The class given is functional, cell-based. A digest of the protocol:
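Cells treated 16 h at 30 µM; total cellular DNA extracted, run on 2% agarose gel, ethidium bromide stained and internucleosomal ladder viewed under UV; etoposide 3 µM positive control.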

In assay [5] the test system is HL-60. Kind of assay: Induction apoptosis in human HL60 cells assessed as cytochrome c release from mitochondria at 10 uM after 6 hrs by Western blot analysis. Format: functional, cell-based. An outline of the steps:
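Cells treated 6 h at 10 µM; cytosolic fraction isolated and immunoblotted with monoclonal anti-cytochrome c (band near 15 kDa); β-actin loading control.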
(Immunoblotting shows a protein as a band on a membrane.)

In assay [6] the test system is HL-60. Kind of assay: Induction apoptosis in human HL60 cells assessed as caspase 3 activity after 6 hrs. The class given is functional, cell-based. A digest of the protocol: (§2)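 HL-60 cells given 10 µM for 6 h; lysates with equal protein incubated with colorimetric substrate DEVD-pNA, absorbance at 405 nm. Expressed as fold increase over untreated control; representative experiment in duplicate; etoposide 10 µM positive control.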

The test system of assay [7] is HL-60. Kind of assay: Induction apoptosis in human HL60 cells assessed as appearance of apoptotic nuclei at 30 uM after 8 hrs by fluorescence microscopy. The class given is functional, cell-based. An outline of the steps:
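Cells exposed to 30 µM for 8 h, then Hoechst 33258 (bisbenzimide) stained; apoptotic nuclei counted by fluorescence microscopy. Mean ± standard error of one experiment in triplicate, repeated once separately; etoposide as positive control.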

The test system of assay [8] is HL-60. Kind of assay: Induction apoptosis in human HL60 cells assessed as caspase 3 activity at 10 uM after 6 hrs relative to control. Format: functional. An outline of the steps: as §2
Assay [9] deals with HL-60. Kind of assay: Induction apoptosis in human HL60 cells assessed as PARP1 cleavage at 10 uM after 6 hrs by SDS-PAGE. Format: functional, cell-based. An outline of the steps: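 After 6 h at 10 µM, equal protein from whole-cell lysates run on SDS-PAGE, blotted and probed with anti-PARP-1 monoclonal antibody detecting native 116 kDa and cleaved 85 kDa forms; etoposide positive control.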

The source made the active and inactive calls. No cut-off for these calls is given here.

Usually IC50 stands for the concentration needed to halve the response being measured. High values mean lower potency, low ones higher potency. Regarding `CC(C)=CCC[C@@H](C(=O)O)[C@H]1C[C@H](O)[C@@]2(C)C3=C(CC[C@]12C)[C@@]1(C)CC[C@H](O)C(C)(C)[C@@H]1CC3`, in the assay on HL-60 [1], the Activity entry is “Dose-dependent effect” and inhibition was half-maximal at 12 µM (IC50).
On to `C=C(CC[C@@H](C(=O)O)[C@H]1C[C@H](O)[C@@]2(C)C3=C(CC[C@]12C)[C@@]1(C)CCC(=O)C(C)(C)[C@@H]1CC3)C(C)C`, for which, in the assay with HL-60 [1], the Activity result was “Dose-dependent effect” and half-maximal inhibition (IC50) required 407 µM.
For `C=C(CC[C@@H](C(=O)O)[C@H]1C[C@H](OC(C)=O)[C@@]2(C)C3=C(CC[C@]12C)[C@@]1(C)CCC(=O)C(C)(C)[C@@H]1CC3)C(C)C`, the Activity result in the assay on HL-60 [1] and in the assay with HL-60 [6] was “Dose-dependent effect” in each case. The compound also came in with an IC50 with HL-60 [1] of 25 µM. Also, the outcome in the assay with HL-60 [2], in the assay on HL-60 [3], in the assay on HL-60 [4] and in the assay with HL-60 [5] was Active.
Consider `C=C(CC[C@@H](C(=O)O)[C@H]1CC[C@@]2(C)C3=C(CC[C@]12C)[C@@]1(C)CC[C@H](OC(C)=O)C(C)(C)[C@@H]1CC3)C(C)C` [ACETYL EBURICOIC ACID], for which the Activity result with HL-60 [1] and in the assay with HL-60 [6] was “Dose-dependent effect” in each case. In the assay with HL-60 [1], this compound gave an IC50 of 15 µM. In addition, the outcome with HL-60 [2], in the assay with HL-60 [3], in the assay with HL-60 [7], in the assay with HL-60 [4], with HL-60 [9] and in the assay on HL-60 [5] was Active. Also, in the assay on HL-60 [8], the “fold change (FC)” value was found to be 7.
Regarding `CC(=O)O[C@H]1CC[C@]2(C)C3=C(CC[C@H]2C1(C)C)[C@]1(C)CC[C@H]([C@@H](CCC=C(C)C)C(=O)O)[C@@]1(C)CC3` [ACETYL TRAMETENOLIC ACID], the Activity entry in the assay with HL-60 [1] and with HL-60 [6] was “Dose-dependent effect” each time. For the same compound, the IC50 in the assay on HL-60 [1] was 31 µM. The result in the assay on HL-60 [2], in the assay with HL-60 [3], with HL-60 [7] and with HL-60 [4] was Active.
For the compound `C=C(CC[C@@H](C(=O)O)[C@H]1CC[C@@]2(C)C3=C(CC[C@]12C)[C@@]1(C)CC[C@H](O)C(C)(C)[C@@H]1CC3)C(C)C` [EBURICOIC ACID], the Activity entry with HL-60 [1] and in the assay on HL-60 [6] was “Dose-dependent effect” each time. Moreover, it took 25 µM to reach half-maximal inhibition in the assay on HL-60 [1] (IC50). Moreover, the result in the assay on HL-60 [2], with HL-60 [3] and in the assay on HL-60 [4] was Active.
With `C=C(CC[C@@H](C(=O)O)[C@H]1C[C@H](O)[C@@]2(C)C3=C(CC[C@]12C)[C@@]1(C)CC[C@H](O)C(C)(C)[C@@H]1CC3)C(C)C` [SULFURENIC ACID], in the assay with HL-60 [1], the Activity entry was “Dose-dependent effect” and the IC50 is 14 µM.
As for `C[C@H]1[C@H](C)CC[C@]2(C(=O)O)CC[C@]3(C)C(=CC[C@@H]4[C@@]5(C)CC[C@H](O)C(C)(C)[C@@H]5CC[C@]43C)[C@H]12` [URSOLIC ACID], in the assay on HL-60 [1], the Activity entry was “Dose-dependent effect” and the IC50 amounted to 21 µM.
